Results gathered from unrelated publications.
Lines come from different studies, so protocols differ.
Observed: cell growth or viability

Compound	cell line	method	concentration	time	endpoint	value
CC[C@@]1(O)C(=O)OCc2c1cc1n(c2=O)Cc2cc3ccccc3nc2-1	MIA PaCa-2	SRB		48 h	IC50	0.151 µM
O=[N+]([O-])c1ccc(NCCCCCCN=C=S)c2nonc12	T47D	MTT		24 h	IC50	1.2 µM
N.N.[Cl][Pt][Cl]	JVM-3	ATP luminescence	10 µM	72 h	inhibition	100%
Cc1cc(=O)oc2cc(OCCCC[Se]C#N)ccc12	MIA PaCa-2	SRB			GI50	2.6 µM
Cc1ncsc1-c1ccc([C@H](C)NC(=O)[C@@H]2C[C@@H](O)CN2C(=O)[C@@H](c2cc(N3CCC(CN4CCC(OC5CC(Oc6cc(N7C8CCC7CN(c7cc(-c9ccccc9O)nnc7N)C8)ccn6)C5)CC4)CC3)no2)C(C)C)cc1 (stereo partly shown)	LNCaP	ATP luminescence		7 days	IC50	0.0032 µM
CC(=O)c1c(C)c2cnc(Nc3ccc(C4CCN(CCS(C)(=O)=O)CC4)cn3)nc2n(C2CCCC2)c1=O	T47D	ATP luminescence		72 h	IC50	0.177 µM
COC(=O)c1cc(C(C)=NNc2nc(-c3ccc(S(=O)(=O)F)cc3)cs2)ccc1O	T47D	MTT		96 h	IC50	26.3 µM
C[S+]([O-])CCCCN=C=S (stereo not shown)	T47D	MTT		24 h	IC50	30.4 µM
N#C[Se]Cc1cc(=O)oc2cc(O)ccc12	T47D	SRB			GI50	35 µM
O=C1c2ccccc2-c2c3c(cc4ccnc1c24)OCO3	T47D	MTT		75 h	IC50	15.9 µM
